From the RNAGym collection of RNA variant scans (doi:10.1101/gad.245936.114) come the findings set out here.

Fewer inactive variants are shown than the library holds.

Sequences and labels used below:
B1: tRNA (parent)
chain: CUCUCGGUAGCCAAGUUGGUUUAAGGCGCAAGACUUUAAUUUAUCACUACGAAAUCUUGAGAUCGGGCGUUCGACUCGCCCCCGGGAGAUUUUUUCCUCGAGCAA

This series covers variants of B1. The experiment in a line: nonsense suppression (GFP-seq) (ratio to wild type); higher = more function; SUP4oc tRNA, yeast GFP reporter sort-seq. An outline of the steps: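 Nonsense suppression (GFPSEQ) is the median GFP/RFP ratio of each sorting bin, weighted by the variant's estimated share of cells in that bin and expressed relative to the unmutated parent tRNA. Yeast strains carried genome-integrated variants of an ochre-suppressor tRNA from a library with ~3% random mutations, plus a galactose-driven GFP ochre reporter and RFP, and were grown in raffinose/galactose medium containing 80 mg/L adenine. Cells were sorted into GFP/RFP bins, each bin was Illumina-sequenced (phred ≥30), and variants were kept only with ≥100 reads and ≥30 cells.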
Turning to U21C C56G U70C C75G, the nonsense suppression is not above 0.026.
With U21A C34G C82U A89U, the nonsense suppression is not above 0.026.
For U20C U57C U58G G61C, the nonsense suppression is not above 0.026.
The result for U20C G59A reads 0.0894; that for U17G A54C, 0.64; that for U17G A54U, 1.16.
Then U17A U55C, with 0.176; and U20A U71A, with not above 0.026.
The result for U20A C56A G66A reads not above 0.026; that for U20C A31C C79A G85C, not above 0.026; that for U21C A30G, 0.967.
As for G18A A30G, the nonsense suppression was determined as 0.0263.
Then G18A A30U, with 0.0262; and G18C A33G C80G, with not above 0.026.
Then U20C U22C, with 0.814; and U17A U70G, with not above 0.026.
As for U17G G67A, the nonsense suppression is 0.0593.
As for U17C G28A G61C, the nonsense suppression was 0.716.
Then U20C C29U, with 0.0276; and U21C C56U, with 0.174.
The result for U17A U21A reads 0.966; that for U21C U35A C64G G66C C72G, not above 0.026.
Then U21C G32U U58C, with not above 0.026; and U20C C27G, with not above 0.026; and U17C G61C, with 0.769.
As for U17C G61A, the nonsense suppression is 0.235.
In the case of U17A U22G, the nonsense suppression amounted to 1.03.
As for U20A G78A, the nonsense suppression was 0.0977.
The result for U21C U57C C80U G85A reads not above 0.026; that for G19C U71C, not above 0.026.
The result for U20G U71G reads not above 0.026.
Then U20G U21G, with 0.75; and U20G U21C, with 0.761; and U20G U21A, with 1.18.
Regarding U17C U63C, the nonsense suppression worked out at 1.18.
Then U17C U63A, with 0.197; and U17C U63G, with 0.804.
Then U21A U55C U57G, with not above 0.026; and G18U A33U C82U A89C, with not above 0.026.
Then G18C G61A, with not above 0.026; and U20C A54G, with 0.052; and U20C A54U, with 0.62.
As for U21C G61A, the nonsense suppression worked out at 0.881.
Then U17G G32U U55A U57C U76C, with not above 0.026; and U17G C83A, with not above 0.026.
Then U21C U22A, with 1.14.
The result for G18C C29U G85A G88A reads not above 0.026.
On to U20C U63G, for which the nonsense suppression turned out to be 0.0493.
The result for U20A U22C reads 1.11.
The result for U21C A62G reads 0.0282; that for G18C G88A, 0.135; that for G19C A23C C56G G85U, not above 0.026.
As to U20C C56G, the nonsense suppression is not above 0.026.
Regarding G19A A23C G85U, the nonsense suppression is not above 0.026.
The result for U20G G67A reads 0.0529; that for U20G G25A G78A, not above 0.026; that for U21A A30G, 0.42.
Then U17C C29A G65A C72U C77U, with not above 0.026; and U20A A31G, with 0.461.
The result for G19U A54U C72G reads not above 0.026; that for U20G A30U, 0.444.
Take U21A U22A G28C U55A G69A: the nonsense suppression is not above 0.026.
In the case of U20A G73C, the nonsense suppression worked out at 0.0366.
The result for U21A A54C G61A reads 0.215; that for G18U U55C, 0.0402; that for U21A A60G, 0.302.
The result for U17G G61U reads 0.832; that for U17G G61C, 0.371; that for U20A G28A, 0.813.
For U20A G28C, the nonsense suppression was determined as 0.182.
Then U17A G28U A31C C80G G84C G86A, with not above 0.026; and U21A C75A, with 0.947; and U21A A87G, with 0.493.
The result for G18A G25U G67C reads not above 0.026; that for U17G A23C, not above 0.026; that for U17C U55C, 0.444.
Then U17A G32C U71G, with 0.0947.
With U20G A33U, the nonsense suppression was determined as 0.0902.
Then U20G A33G, with 0.18; and U17C G28A, with 1.09; and U17G A60C, with 0.188.
Then G19A U63C C82A, with not above 0.026; and U20A A54U U76C, with 0.24.
Then U17C U35G G61C U76C, with not above 0.026; and G19U C29A G59A, with not above 0.026; and U17G A30G, with 0.397.
For the variant U17G A30U, the nonsense suppression came out at 0.0613.
The result for U21C A24G reads 0.0906; that for U21C A24U, 0.194; that for U20A C75G G85U, 0.154.
The result for U17G G19C U21A U57A G78U reads not above 0.026.
The result for U17G G28A reads 1.12; that for U17G G28C, 0.209.
For U21C G61A A62C, the nonsense suppression was 0.0269.
Then U21C A23C U71G G78A, with not above 0.026.
The result for U21A A24U reads 0.184; that for U21A A24C, 0.753.
The result for U17G A31G reads 1.15; that for G19C U21C G66C G84A G86A, not above 0.026.
Turning to U20G C82U, the nonsense suppression stood at 0.838.
Then U20C U35C, with 0.0559; and U17G U21G G61U, with 0.0263; and U21C C27U, with 0.154.
Then U20C C77U, with 0.0349; and U20G U55C A74G, with not above 0.026; and G18A A24C, with 0.0483.
The result for U21A G28C reads 0.495.
Take U20C U76C: the nonsense suppression amounted to 0.228.
Then U20A A87G, with 0.226; and U21C G26U G67A C80G, with not above 0.026; and U17G A33U U63G C68A U71G, with not above 0.026.
Turning to G19U G28A C56G, the nonsense suppression is not above 0.026.
The result for U20C G88U reads not above 0.026; that for G19C C34U U71C C82G, not above 0.026; that for U21C A54C U63G C82U, not above 0.026.
On to U20G G26C, for which the nonsense suppression was not above 0.026.
The result for G18U U76C G86U reads not above 0.026; that for U20G G61A, 0.635.
In the case of U20G G61C, the nonsense suppression was determined as 0.615.
As for U20G G61U, the nonsense suppression was 0.874.
The result for G19C G67C reads not above 0.026; that for G19U A24G G78C A89C, not above 0.026; that for U17G U21C, 1.05.
Then U17G U21A, with 1.16.
Then U17G U21G, with 0.717.
Turning to U17C U22A, the nonsense suppression turned out to be 0.758.
The result for G19C C56U U57C reads not above 0.026; that for G19U G67U, not above 0.026.
As to U20C C83G G86A, the nonsense suppression was not above 0.026.
Then G18U G25U G67C, with not above 0.026.
The result for U17C C29G reads not above 0.026.
In the case of G18C G19A G66A, the nonsense suppression was not above 0.026.
Then U21A G66U C80G, with 0.219.
The result for U21A U63G G86A reads not above 0.026; that for U20A U57A, not above 0.026.
The result for U21A C79U reads 0.444.
Turning to U21A C79G, the nonsense suppression is not above 0.026.
Then U17C U21G, with 0.801; and U20G C79G A87G, with not above 0.026; and U17C U63A C72G, with not above 0.026.
Consider U20C G86A, for which the nonsense suppression is not above 0.026.
Then U20C G86C, with not above 0.026; and U17C G28U A30C, with not above 0.026; and U17G A54G U57C, with not above 0.026.
Then G19A U63G, with 0.143; and U20C A87G, with 0.213; and U20C A87U, with 0.0273.
Take U20C G28A U57G C77A: the nonsense suppression was 0.813.
For the variant U17G U63A C75A G85A, the nonsense suppression turned out to be 1.08.
The result for U21A G78C reads 0.0372; that for G18C A54G, not above 0.026; that for U17C C68A C82U, not above 0.026.
Then U20G C29U, with 1.12; and G18A A87G, with 0.036.
The result for U17G C75U A87G reads 0.77; that for U20C A89U, 0.0684.
As to G19U A24G A87G, the nonsense suppression was not above 0.026.
Then U17C G84A, with 0.048; and U20C U21C, with 1.15; and U20C U21A, with 0.188.
The result for G18C C27G G67A G69C reads 1.05; that for U17C A60C, 0.196; that for U17C A60G, 0.411.
The result for G18U G59A reads not above 0.026; that for G18C A24C A33U, not above 0.026.
U17C G28C A54U: the nonsense suppression amounted to 0.219.
Then G18U C83A, with not above 0.026.
